In the array DNA melting data of Ke et al. (doi:10.1101/2024.01.08.574731):

Legend:
[1] = melting temperature; fluorescence melt of hairpins on a sequencing array, two-state fit, raised by 9.35 °C to match UV melts; details: sodium 0.088 M
Method in brief: (§1)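 Cy3 fluorescence of library hairpins on a sequenced MiSeq flow cell, with annealed Cy3 and quencher oligos, was imaged in 50 mM Na-HEPES pH 8.0, 25 mM NaCl in 2.5 °C steps up to 60 °C. Signals were normalised to pre-quench Cy3 and to control variants. Melting temperature and folding enthalpy came from bootstrapped two-state fits, inverse-variance combined over four replicates. Fitted temperatures were raised by 9.35 °C to match UV melts.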

[2] = folding enthalpy; higher = less favourable; fluorescence melt of hairpins on a sequencing array, two-state fit; details: sodium 0.088 M
Method in brief: as §1

Row | Sequence | Tm [1] [°C] | folding enthalpy [2] [kcal/mol]
1 | GGTGGCGAAAGCCGACC ((((((....))).))) | 59.6 | -17.6
2 | GCTACGCGAAAGCTTTGC ((.(.((....)).).)) | 36.7 | -13
3 | GTTGCTCGAAAGAGAAAC (((.(((....))).))) | 48 | -32.3
4 | GCAACTCGAAAGAGATGC (((.(((....))).))) | 53.8 | -40.1
5 | GATCCGCTACCGGATC ((((((....)))))) | 56.8 | -48
6 | GTGTCATCGAAAGATCAC (((..(((....)))))) | 32.4 | -17.1
7 | GACTCACGAAAGTGGGTC (((.(((....))).))) | 57.6 | -41.1
8 | GCTCATCGAAAGATTAGC (((.(((....))).))) | 42.8 | -34.5
9 | GATCTATCGTAGATC ((((((...)))))) | 38.4 | -12.9
10 | GCTCTGCGAAAGCAGTGC ((.((((....)))).)) | 62 | -16.7
11 | GCCTTCGAAAGAATTGGC ((((((....)))..))) | 37 | -22.9
12 | GAAACGCGAAAGCGCTTC (((.(((....))).))) | 51.5 | -18.7
13 | GCTACGGAAACGTAGC ((((((....)))))) | 66.5 | -42
14 | GATCCAGGGTTGGATC ((((((....)))))) | 50.8 | -34.2
15 | GGAGGCTCGAAAGAGTCC (((..(((....)))))) | 35.8 | -14.4
16 | GCTTACGAAAGTATTAGC ((((((....)))..))) | 33.5 | -23.9
17 | GATACTGGAAACGGTATC (((((.(....).))))) | 42.7 | -30.4
18 | GATAGCGAAAGCTCTATC ((((((....)))..))) | 26.4 | -11.1
19 | GATCTTGCCTAAGATC ((((((....)))))) | 48.2 | -39.2

Row | Sequence | Tm [1] [°C] | folding enthalpy [2] [kcal/mol]
20 | GGTCTCGAAAGAGGTACC ((((((....)))..))) | 35 | -19.9
21 | GATCCCAATCGGGATC ((((((....)))))) | 61.6 | -40.2
22 | GACCAAGGAAACTTGGTC (((((((....))))))) | 60.5 | -35.8
23 | GGTCCCGAAAGGGCACC ((((((....))).))) | 53.5 | -16.6
24 | GTCTCCCGAAAGGGGAC (((.(((....)))))) | 54.8 | -31.4
25 | GTCGTTGAAAAACGAC ((((((....)))))) | 61.6 | -35.2
26 | CGCGGAACAGTCCGCG ((((((....)))))) | 67.2 | -33.1
27 | GGAAGACCGAAAGGTTCC (((..(((....)))))) | 37.4 | -16
28 | GACAGCGAAAGCTAGGTC ((((((....)))..))) | 39.4 | -18.4
29 | GCACGGCGAAAGCACTGC (((..((....))..))) | 40.5 | -20.1
30 | GATCCTCCTCAGGATC ((((((....)))))) | 50.2 | -45.2
31 | GTTTGTGAAAACAAAC ((((((....)))))) | 53.7 | -37.6
32 | GCCCTCACGAAAGTGGGC (((..(((....)))))) | 53.5 | -19.4
33 | GATCTCTTAAGAGATC ((((((....)))))) | 54.2 | -37.3
34 | GCAGGGCGAAAGCGATGC (((..((....))..))) | 57 | -26.1
35 | GTCACGCGAAAGCGGAC (((.(((....)))))) | 57 | -15.1
36 | GCCCAGCGAAAGCTCTGC ((..(((....)))..)) | 26.9 | -6.7
37 | GAAACCGAAAGGTATTC ((((((....))).))) | 31.6 | -14.1
38 | GGCCCCGAAAGGGAGCC ((((((....))).))) | 68.4 | -31.6
